According to ChEMBL document CHEMBL1123252, “Design and synthesis of potent and specific renin inhibitors containing difluorostatine, difluorostatone, and related analogues” (J Med Chem, 1986):
pIC50: −log10 of the molar value. Where a SMILES comes first, the peptide text is derived from it. [ ]: non-standard residue; d: D form. The star is where a group is joined. Ala(2H-imidazol-2-yl) = N[C@@H](CC1N=CC=N1)C(=O)O; Sta = CC(C)C[C@H](N)[C@@H](O)CC(=O)O; NHCH2(2-pyridyl) = c1ccc(CN*)nc1; Boc = CC(C)(C)OC(=O)*

What follows are compounds tested against T1, Renin (Homo sapiens, UniProt P00797) (assay: Inhibition of human plasma renin).
T1 sequence (P00797 whole entry): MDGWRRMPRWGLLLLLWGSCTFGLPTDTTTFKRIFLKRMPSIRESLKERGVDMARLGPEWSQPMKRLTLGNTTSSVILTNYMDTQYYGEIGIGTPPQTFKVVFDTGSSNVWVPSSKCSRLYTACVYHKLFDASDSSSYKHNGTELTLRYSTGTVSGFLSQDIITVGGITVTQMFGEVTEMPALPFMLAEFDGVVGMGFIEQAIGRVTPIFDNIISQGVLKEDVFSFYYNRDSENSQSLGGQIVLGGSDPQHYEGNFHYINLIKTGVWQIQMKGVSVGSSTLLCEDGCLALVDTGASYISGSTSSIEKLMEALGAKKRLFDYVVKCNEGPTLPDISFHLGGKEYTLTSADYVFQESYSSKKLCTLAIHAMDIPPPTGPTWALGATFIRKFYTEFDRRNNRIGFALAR
Type: cell-free
Outline: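 Lyophilized human plasma with 0.1% EDTA, plus phenylmethanesulfonyl fluoride and maleate buffer pH 6.0. Inhibitor given in 1% Tween 80 in water. Angiotensin I generated over 90 min at 37 °C and measured by radioimmunoassay kit. Percent inhibition taken versus control tubes. IC50 estimated graphically from 3-4 concentrations on semilog plot.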

| SMILES | pIC50 |
| --- | --- |
| CC[C@H](C)[C@H](NC(=O)C(F)(F)C(=O)[C@H](CC(C)C)NC(=O)[C@H](CC1N=CC=N1)NC(=O)[C@H](Cc1ccccc1)NC(=O)OC(C)(C)C)C(=O)NCc1ccccn1 | 9.28 |
| CC[C@H](C)[C@H](NC(=O)CC(=O)[C@H](CC(C)C)NC(=O)[C@H](CC1N=CC=N1)NC(=O)[C@H](Cc1ccccc1)NC(=O)OC(C)(C)C)C(=O)NCc1ccccn1 | 7.47 |
| CC[C@H](C)[C@H](NC(=O)C(F)(F)[C@H](O)[C@H](CC(C)C)NC(=O)[C@H](CC1N=CC=N1)NC(=O)[C@H](Cc1ccccc1)NC(=O)OC(C)(C)C)C(=O)NCc1ccccn1 | 7.92 |
| CC[C@H](C)[C@H](NC(=O)C(F)(F)[C@H](O)[C@H](CC1CCCCC1)NC(=O)[C@H](CC1N=CC=N1)NC(=O)[C@H](Cc1ccccc1)NC(=O)OC(C)(C)C)C(=O)NCc1ccccn1 | 9.24 |
| CC[C@H](C)[C@H](NC(=O)C(F)(F)[C@@H](O)[C@H](CC(C)C)NC(=O)[C@H](CC1N=CC=N1)NC(=O)[C@H](Cc1ccccc1)NC(=O)OC(C)(C)C)C(=O)NCc1ccccn1 | 6.14 |
| CC[C@H](C)[C@H](NC(=O)C(F)(F)[C@H](O)[C@H](Cc1ccccc1)NC(=O)[C@H](CC1N=CC=N1)NC(=O)[C@H](Cc1ccccc1)NC(=O)OC(C)(C)C)C(=O)NCc1ccccn1 | 7.89 |
| CC[C@H](C)[C@H](NC(=O)C(F)(F)C(=O)[C@H](CC1CCCCC1)NC(=O)[C@H](CC1N=CC=N1)NC(=O)[C@H](Cc1ccccc1)NC(=O)OC(C)(C)C)C(=O)NCc1ccccn1 | 8.60 |
| CC[C@H](C)[C@H](NC(=O)C(F)(F)C(=O)[C@H](Cc1ccccc1)NC(=O)[C@H](CC1N=CC=N1)NC(=O)[C@H](Cc1ccccc1)NC(=O)OC(C)(C)C)C(=O)NCc1ccccn1 | 8.89 |
| CC[C@H](C)[C@H](NC(=O)C[C@H](O)[C@H](CC(C)C)NC(=O)[C@H](CC1N=CC=N1)NC(=O)[C@H](Cc1ccccc1)NC(=O)OC(C)(C)C)C(=O)NCc1ccccn1 (Boc-F[Ala(2H-imidazol-2-yl)][Sta]I-{NHCH2(2-pyridyl)}) | 8.77 |
